# Hits are enriched below; roughly 2.6% of the tested compounds scored in any of these assays.
# NPY Y2 blocker: NPY-Y2 (human) receptor antagonism; 140,000 tested, 0.99% active; AID 793; inhibition, % at 2.7 µM; P49146; NPY-Y2 expressing cells, antagonist mode; in the data active means inhibition above about 17%;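 further: 0% = vehicle with agonist challenge and 100% = reference antagonist with challenge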
# NPY2 pot ag: potentiates or activates human NPY-Y2 receptor. cells expressing NPY-Y2, potentiator/agonist read-out. activation, % at 3.6 µM. 220,000 tested, 0.45% active; in the data active means activation above about 27%;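 further: cells stimulated with NPY near EC25 plus isoproterenol at EC100; 0% = vehicle plus submaximal agonist and 100% = vehicle plus saturating agonist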
# NPY Y1 blocker: blocks the human neuropeptide Y Y1 receptor | P25929 | HEK293-CNG Y1 cells, membrane potential fluorescence; NPY at EC95, then isoproterenol | inhibition, % at 3.6 µM | 200,000 tested, 1% active | AID 1040;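 active means inhibition above the campaign mean inhibition of all tested compounds plus 3 SD, cut at about 20% in these data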;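 further: 0% = DMSO wells given NPY plus isoproterenol and 100% = isoproterenol alone without NPY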
# Target sequence (P25929 whole entry, looked up): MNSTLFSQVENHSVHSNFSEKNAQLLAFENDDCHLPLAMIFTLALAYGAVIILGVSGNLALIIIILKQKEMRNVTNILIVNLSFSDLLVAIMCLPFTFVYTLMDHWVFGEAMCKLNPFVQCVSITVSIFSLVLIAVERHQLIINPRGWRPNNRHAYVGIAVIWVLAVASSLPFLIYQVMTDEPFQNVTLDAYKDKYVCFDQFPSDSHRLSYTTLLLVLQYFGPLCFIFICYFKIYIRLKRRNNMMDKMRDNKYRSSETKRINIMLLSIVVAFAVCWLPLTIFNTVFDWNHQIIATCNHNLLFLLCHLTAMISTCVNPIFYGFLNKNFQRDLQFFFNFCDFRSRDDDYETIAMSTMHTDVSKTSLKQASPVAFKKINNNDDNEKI
#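 material = HEK293 cells with Y1 receptor plus CNG channel | also added = NPY 25 nM then isoproterenol 1 µM plus Ro 20-1724 25 µM | schedule = dye 3 h, compound 60 min room temperature, stimulation 45 min | measured by = membrane potential fluorescence | benchmarks = high control isoproterenol alone, low control NPY with isoproterenol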
# MT stabilizer: microtubule stabilization, imaging screen. % tubulin-high responders, % at 10 µM. AID 2205. 200,000 tested, 0.83% active. HeLa tubulin immunostaining HCS, 24 h; share of cells brighter than vehicle mean+2SD;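 active means plate Z-score above 3 for both tubulin-high and condensed-nucleus cell shares, with cell loss under 80%, at 10 µM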;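 further: anti alpha tubulin signal scored within the nucleus-defined area of each cell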
# bCat nuc transl: beta-catenin nuclear translocation modulation | nuclear translocation activity, % at 5 µM | 190,000 tested, 0.3% active | HeLa beta-catenin nuclear translocation, immunofluorescence imaging;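 active means nuclear translocation activity above 50% at 5 µM, with a well cell count of 50 or more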;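 further: per-cell ratio of nuclear to cytoplasmic median beta-catenin stain intensity; plate controls were DMSO negative control for no effect and GSK-3 inhibitor IX positive control for full effect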
#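 Test system: human HeLa cells, endogenous beta-catenin. Times: 24 h compound exposure, 37°C. Measured by: beta-catenin immunofluorescence imaging with DAPI.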
# NPY1 pot ag: potentiators or agonists of human neuropeptide Y receptor Y1; NPY-Y1 expressing cells, potentiator/agonist activation; activation, % at 3.6 µM; 220,000 tested, 0.37% active; AID 1304; in the data active means activation above about 33%, passing the limit was not always enough;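 further: cells stimulated with NPY at EC10 then isoproterenol at EC100; 0% = low agonist plus stimulus and 100% = saturating agonist plus stimulus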
# Starred values were filed as active, the others as inactive; nt = not tested or not shown.
SMILES,NPY Y2 blocker,NPY2 pot ag,NPY Y1 blocker,MT stabilizer,bCat nuc transl,NPY1 pot ag
Cc1csc2c(N3CCN(C(=O)Nc4ccc(OC(F)(F)F)cc4)CC3)ncnc12,nt,-13.0,nt,nt,-0.6,-7.9
Cc1ccc(NC(=O)NNC(=O)Cn2nc(-c3ccccc3)c(-c3ccccc3)c(C#N)c2=O)cc1,0.7,8.2,-4.6,27.1*,-0.4,32.3
CCOC(=O)C(=O)Nc1nnc(CCc2ccccc2)s1,0.2,-14.9,0.9,2.9,-0.7,-10.2
Brc1ccc(N/N=C(/N=Nc2nn[nH]n2)c2ccccc2)cc1,nt,53.4*,-16.9,14.3,4.9,64.0*
Cn1nc(C(F)(F)F)c(-c2ccc(Br)cc2)c1NC(=O)Nc1ccc(F)cc1F,nt,99.4*,nt,nt,1.7,108.3*
CCOc1cc(/C=N\NC(=O)Cn2nnc3ccccc32)ccc1O,nt,-6.0,-1.3,3.1,-0.3,2.0
c1ccc(CCN(Cc2ccccc2)C2CCN(C3CCCC3)CC2)cc1,nt,-47.8,21.4*,1.9,1.3,-14.5
COc1ccc(-n2cnc3cc(NCc4ccccn4)ccc32)cc1,0.2,-4.8,-2.4,1.8,nt,11.7
CCOC(=O)C(C)Oc1cccc2c(=O)n(CC(=O)NCc3ccc(F)cc3)ccc12 (centres undefined),nt,-10.8,nt,nt,106.2*,6.9
CCN(CC)S(=O)(=O)c1cccc(NC(=O)COc2ccc(C#N)cc2OC)c1,2.1,-13.6,16.7,5.0,3.2,-37.3
CC(=O)N1CCN(c2nc(CC(C)C)c3c(c2C#N)CCC3)CC1,2.4,-25.1,3.7,3.3,-4.0,6.6
COc1ccc2c(C)cc3n[nH]c(=S)n3c2c1,nt,-18.3,nt,nt,1.5,-9.4
COc1ccc(C2C(C(=O)c3cccs3)=C(O)C(=O)N2c2cccc(C)n2)cc1 (centres undefined),nt,9.0,nt,nt,-0.1,22.5
CS(=O)(=O)N(CC(=O)N/N=C/c1cccs1)c1cccc(Cl)c1Cl,3.4,-5.4,-6.2,2.3,-1.9,0.8
CCc1ccc(C(C(=O)NC(C)(C)CC)N(Cc2ccco2)C(=O)Cn2nnc3ccccc32)cc1 (centres undefined),51.4*,-149.5,54.5*,2.2,-6.2,-117.4
N#C/C(=C/c1ccc(N2CCOCC2)o1)c1ccc(Cl)cc1,2.8,-12.6,-2.9,47.7*,-0.3,11.3
Cc1cccc2cc3c(nc12)SC(=NCC1CCCO1)N(Cc1ccco1)C3 (centres undefined),-0.3,3.0,13.0,32.5*,2.9,12.0
COc1ccc(/C=N/NC(=O)c2cccnc2)cc1CSc1ccccn1,nt,4.2,nt,nt,64.9*,4.6
Cc1cccc(/C=C\c2nc3ccccc3c(=O)[nH]2)c1,4.0,-3.9,1.6,12.4*,28.9,3.4
O=S(=O)(c1cc(-c2nnc(-c3ccc(Br)cc3)o2)ccc1Br)N1CCCCCC1,5.2,-11.0,7.1,42.6*,-1.6,-27.1
Cc1ccc(-n2c(C)cc(/C=N/NC(=O)Cn3c4ccccc4c(=O)c4ccccc43)c2C)cc1,0.9,55.5*,-5.3,1.6,0.3,60.9*
O=c1oc2ccccc2c(Nc2ccc3ccccc3c2)c1[N+](=O)[O-],-0.3,14.9,3.0,46.0*,13.9,-4.7
O=C(/C=C/c1ccco1)N1CCN(c2ncccn2)CC1,2.3,-13.5,3.2,9.8*,nt,0.5
Cn1ccnc1C1CCCCN1Cc1nc(Cc2ccccc2F)no1 (centres undefined),nt,-2.6,7.7,3.7,0.8,7.8
CCc1noc(C)c1C(=O)Nc1nc(-c2cc(C)ccc2C)c(C)s1,0.6,-15.0,-1.5,2.1,0.4,4.1
SMILES,NPY Y2 blocker,NPY2 pot ag,NPY Y1 blocker,MT stabilizer,bCat nuc transl,NPY1 pot ag
Cc1cc(C)nc(SCCn2c(N3CCCCC3)nc3c2c(=O)n(C)c(=O)n3C)n1,3.2,8.4,2.5,1.8,-1.1,9.1
CS(=O)(=O)c1ccc(C(=O)OCc2nnc(-c3ccc(Cl)cc3)o2)cc1[N+](=O)[O-],nt,10.9,-3.3,1.3,2.3,9.3
COc1ccc(NS(=O)(=O)c2cc(NC(=O)[C@@H](NC(=O)c3ccccc3)C(C)C)ccc2C)cc1,0.5,-2.4,1.7,8.4,41.7,5.6
COc1ccc(CNC(=O)CSc2ccc(Br)cc2)cc1OC,1.4,-7.3,5.6,2.0,-1.5,-7.9
Cn1cnc([N+](=O)[O-])c1Sc1ncccc1N,-2.5,-4.2,-0.3,0.9,-3.0,11.0
CCOC(=O)c1[nH]c(C)c(C(=O)Nc2cc(Cl)ccc2C)c1C,4.7,-17.3,14.3,38.1*,58.1*,-31.1
N#CC1=C(N)Oc2cc(Nc3ccccc3)ccc2C1c1ccncc1 (centres undefined),0.9,6.2,-5.1,5.8,nt,-1.9
